Among the data in ChEMBL document CHEMBL3112572, “Substituted 4-phenyl-2-aminoimidazoles and 4-phenyl-4,5-dihydro-2-aminoimidazoles as voltage-gated sodium channel modulators” (Eur J Med Chem, 2014) are IC50 values, retold here.

The target in assay [1] is T1, Sodium channel protein type 9 subunit alpha (Homo sapiens, UniProt Q15858). Briefly: Modulation of human Nav1.7 in closed state assessed as inhibition of inward current after 4 mins by whole-cell electrophysiology. In short, it runs like this:
(§1)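 Automated whole-cell patch clamp (QPatch HT) on trypsin-EDTA-dissociated cells held in serum-free medium. Closed-state test pulse depolarizes from -100 mV. 0.1% DMSO vehicle for 4 min is followed by four cumulative bolus concentrations (0.3–10 µM, 0.1% DMSO final), each incubated 4 min. Peak inward current from the last three sweeps is compared with vehicle, and IC50 comes from a 4-parameter logistic fit constrained 0–100%, n≥3.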

Assay [2] has as its target T2, Sodium channel protein type 4 subunit alpha (Homo sapiens, UniProt P35499). Kind of assay: Modulation of human Nav1.4 in closed state assessed as inhibition of inward current after 4 mins by whole-cell electrophysiology. The method, boiled down:
as §1

Assay [3] addresses T1, Sodium channel protein type 9 subunit alpha. Briefly: Modulation of human Nav1.7 in open-inactivated state assessed as inhibition of inward current after 4 mins by whole-cell electrophysiology. The method, boiled down: (§2)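 Cells dissociated with trypsin-EDTA are kept in serum-free medium and recorded by QPatch HT whole-cell clamp with a high-frequency, pathophysiological protocol. The open-inactivated test pulse depolarizes from about -70 mV. After 4 min of vehicle (0.1% DMSO), 0.3–10 µM is added cumulatively, 4 min per level. Percent inhibition of peak inward current uses the mean of the last three sweeps against vehicle. IC50 is fitted by a constrained 4-parameter logistic, mean ± SD of ≥3 experiments.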

Assay [4] concerns the target T3, Sodium channel protein type 3 subunit alpha (Homo sapiens, UniProt Q9NY46). Briefly: Modulation of human Nav1.3 in closed state assessed as inhibition of inward current after 4 mins by whole-cell electrophysiology. In short, it runs like this:
as §1

In assay [5] the target is T2, Sodium channel protein type 4 subunit alpha. Kind of assay: Modulation of human Nav1.4 in open-inactivated state assessed as inhibition of inward current after 4 mins by whole-cell electrophysiology. In short, it runs like this:
as §2

The target in assay [6] is T3, Sodium channel protein type 3 subunit alpha. Kind of assay: Modulation of human Nav1.3 in open-inactivated state assessed as inhibition of inward current after 4 mins by whole-cell electrophysiology.

A value given as a limit tells only on which side of the number the result lay.

T2 sequence (P35499 whole entry): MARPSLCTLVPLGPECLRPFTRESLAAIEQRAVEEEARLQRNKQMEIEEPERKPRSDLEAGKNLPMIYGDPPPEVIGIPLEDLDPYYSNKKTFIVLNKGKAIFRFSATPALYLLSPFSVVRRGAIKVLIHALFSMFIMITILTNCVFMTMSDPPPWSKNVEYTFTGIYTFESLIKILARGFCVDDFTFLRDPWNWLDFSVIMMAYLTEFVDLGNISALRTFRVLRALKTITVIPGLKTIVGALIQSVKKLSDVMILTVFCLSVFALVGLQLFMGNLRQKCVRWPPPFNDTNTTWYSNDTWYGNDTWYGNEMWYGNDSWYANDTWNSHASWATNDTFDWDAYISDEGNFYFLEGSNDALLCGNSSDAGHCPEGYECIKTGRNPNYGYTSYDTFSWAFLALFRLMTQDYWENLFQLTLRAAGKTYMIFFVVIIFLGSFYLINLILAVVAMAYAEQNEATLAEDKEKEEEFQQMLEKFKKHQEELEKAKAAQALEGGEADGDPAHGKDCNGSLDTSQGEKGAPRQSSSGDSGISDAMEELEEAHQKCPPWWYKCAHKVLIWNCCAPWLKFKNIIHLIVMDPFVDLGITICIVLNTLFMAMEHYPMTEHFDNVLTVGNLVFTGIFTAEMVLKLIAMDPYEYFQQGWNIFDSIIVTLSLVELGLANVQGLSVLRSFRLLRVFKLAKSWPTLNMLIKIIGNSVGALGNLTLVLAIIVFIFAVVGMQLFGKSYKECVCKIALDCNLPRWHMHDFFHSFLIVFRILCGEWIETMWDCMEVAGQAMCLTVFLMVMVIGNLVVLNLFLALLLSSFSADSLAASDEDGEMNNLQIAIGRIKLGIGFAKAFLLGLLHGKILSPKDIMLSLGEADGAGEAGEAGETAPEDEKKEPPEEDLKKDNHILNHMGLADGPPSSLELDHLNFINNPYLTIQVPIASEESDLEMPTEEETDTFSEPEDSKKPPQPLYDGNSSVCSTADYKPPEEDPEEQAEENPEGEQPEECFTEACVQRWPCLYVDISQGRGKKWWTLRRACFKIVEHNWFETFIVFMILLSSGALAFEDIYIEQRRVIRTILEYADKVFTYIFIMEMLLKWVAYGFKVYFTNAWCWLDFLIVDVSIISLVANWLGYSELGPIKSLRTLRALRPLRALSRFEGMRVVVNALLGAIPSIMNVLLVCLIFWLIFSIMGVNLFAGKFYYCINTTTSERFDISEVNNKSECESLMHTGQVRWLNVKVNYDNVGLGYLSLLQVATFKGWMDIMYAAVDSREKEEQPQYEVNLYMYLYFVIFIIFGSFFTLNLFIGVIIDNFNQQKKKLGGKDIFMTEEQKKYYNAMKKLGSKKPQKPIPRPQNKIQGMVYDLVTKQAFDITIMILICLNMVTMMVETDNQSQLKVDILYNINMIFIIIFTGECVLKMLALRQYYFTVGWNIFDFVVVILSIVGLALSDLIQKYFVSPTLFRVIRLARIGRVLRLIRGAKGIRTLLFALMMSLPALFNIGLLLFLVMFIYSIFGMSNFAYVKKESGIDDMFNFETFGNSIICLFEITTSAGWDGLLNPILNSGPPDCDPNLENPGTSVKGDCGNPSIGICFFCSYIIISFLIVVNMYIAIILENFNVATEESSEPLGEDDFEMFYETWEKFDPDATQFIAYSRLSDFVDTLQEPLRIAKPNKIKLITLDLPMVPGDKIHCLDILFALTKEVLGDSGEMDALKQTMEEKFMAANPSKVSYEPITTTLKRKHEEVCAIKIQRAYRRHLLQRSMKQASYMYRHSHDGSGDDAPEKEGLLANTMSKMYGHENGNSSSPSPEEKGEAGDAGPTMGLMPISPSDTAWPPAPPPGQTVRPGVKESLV
T1 sequence (Q15858 whole entry): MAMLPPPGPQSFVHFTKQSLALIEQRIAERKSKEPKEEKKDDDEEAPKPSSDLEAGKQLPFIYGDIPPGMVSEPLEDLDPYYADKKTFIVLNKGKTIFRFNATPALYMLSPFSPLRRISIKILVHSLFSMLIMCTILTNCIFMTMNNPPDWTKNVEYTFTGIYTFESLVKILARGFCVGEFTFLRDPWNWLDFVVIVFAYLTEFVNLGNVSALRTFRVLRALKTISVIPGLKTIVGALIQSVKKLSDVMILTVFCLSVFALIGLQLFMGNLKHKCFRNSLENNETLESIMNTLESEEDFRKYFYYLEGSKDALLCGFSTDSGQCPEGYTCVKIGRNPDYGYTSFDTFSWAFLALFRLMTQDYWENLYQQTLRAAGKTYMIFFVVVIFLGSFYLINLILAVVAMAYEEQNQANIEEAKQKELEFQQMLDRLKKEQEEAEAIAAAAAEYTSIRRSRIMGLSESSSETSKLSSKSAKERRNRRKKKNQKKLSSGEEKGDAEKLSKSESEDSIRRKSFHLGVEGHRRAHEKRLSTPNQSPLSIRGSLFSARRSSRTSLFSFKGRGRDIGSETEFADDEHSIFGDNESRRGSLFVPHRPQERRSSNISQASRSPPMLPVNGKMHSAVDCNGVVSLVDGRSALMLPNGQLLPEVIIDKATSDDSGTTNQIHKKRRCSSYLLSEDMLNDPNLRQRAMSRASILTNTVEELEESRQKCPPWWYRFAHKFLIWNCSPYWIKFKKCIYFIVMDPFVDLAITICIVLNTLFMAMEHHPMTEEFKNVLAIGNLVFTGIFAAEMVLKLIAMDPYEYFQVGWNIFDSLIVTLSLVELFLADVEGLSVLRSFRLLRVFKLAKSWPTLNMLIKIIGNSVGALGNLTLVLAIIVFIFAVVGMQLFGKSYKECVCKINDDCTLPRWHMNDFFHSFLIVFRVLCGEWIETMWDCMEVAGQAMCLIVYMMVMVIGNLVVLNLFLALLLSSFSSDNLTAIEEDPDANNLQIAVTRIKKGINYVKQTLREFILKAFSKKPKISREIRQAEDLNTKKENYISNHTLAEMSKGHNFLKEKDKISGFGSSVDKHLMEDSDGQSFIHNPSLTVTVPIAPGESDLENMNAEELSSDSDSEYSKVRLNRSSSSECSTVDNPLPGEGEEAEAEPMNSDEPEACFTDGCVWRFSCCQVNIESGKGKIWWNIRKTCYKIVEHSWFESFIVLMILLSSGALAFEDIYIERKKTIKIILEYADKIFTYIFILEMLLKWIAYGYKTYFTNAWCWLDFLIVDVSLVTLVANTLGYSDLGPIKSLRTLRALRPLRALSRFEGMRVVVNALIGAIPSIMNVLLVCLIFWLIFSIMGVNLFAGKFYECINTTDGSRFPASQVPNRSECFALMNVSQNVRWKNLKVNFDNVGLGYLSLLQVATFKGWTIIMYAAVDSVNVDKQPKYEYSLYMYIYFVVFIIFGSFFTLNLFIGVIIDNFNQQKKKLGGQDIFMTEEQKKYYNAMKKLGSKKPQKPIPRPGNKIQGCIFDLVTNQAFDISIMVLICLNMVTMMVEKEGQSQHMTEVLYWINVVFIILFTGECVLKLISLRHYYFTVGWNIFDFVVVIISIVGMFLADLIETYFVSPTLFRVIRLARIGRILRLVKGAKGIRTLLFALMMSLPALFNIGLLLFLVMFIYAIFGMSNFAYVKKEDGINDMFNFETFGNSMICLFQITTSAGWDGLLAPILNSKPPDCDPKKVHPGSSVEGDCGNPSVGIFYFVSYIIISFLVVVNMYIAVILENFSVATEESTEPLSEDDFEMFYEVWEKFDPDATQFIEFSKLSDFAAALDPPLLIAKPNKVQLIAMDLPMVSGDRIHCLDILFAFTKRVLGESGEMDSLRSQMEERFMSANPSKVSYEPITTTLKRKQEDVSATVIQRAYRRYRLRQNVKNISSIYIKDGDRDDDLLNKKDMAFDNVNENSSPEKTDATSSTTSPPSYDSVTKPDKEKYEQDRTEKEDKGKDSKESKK

Turning to `Nc1nc(-c2ccc(NC(=O)c3ccc[nH]3)cc2)c[nH]1`, the IC50 in assay [1] is more than 30 µM; in assay [2], more than 30 µM; in assay [3] it was 27 µM; in assay [4] it was more than 30 µM; in assay [5] it was more than 30 µM; in assay [6], more than 30 µM.
Turning to `Nc1nc(-c2cccc(NC(=O)c3ccc[nH]3)c2)c[nH]1`, the IC50 in assay [1], in assay [2], in assay [3], in assay [4], in assay [5] and in assay [6] was more than 30 µM in each case.
For `CNc1nc(-c2cccc(NC(=O)c3ccco3)c2)cn1C(=O)OC(C)(C)C`, the IC50 in assay [1] is more than 30 µM; in assay [2], more than 30 µM; in assay [3], 26 µM; in assay [4], more than 30 µM; in assay [5], more than 30 µM; in assay [6], more than 30 µM.
With `CC(C)(C)OC(=O)n1cc(-c2ccc(NC(=O)[C@H]3CCCN3)cc2)nc1N`, the IC50 in assay [1], in assay [2], in assay [3], in assay [4], in assay [5] and in assay [6] was more than 30 µM throughout.
Consider `CC(C)(C)OC(=O)n1cc(-c2ccc(NC(=O)c3ccc[nH]3)cc2)nc1N`, for which the 50% inhibitory concentration (IC50) in assay [1], in assay [2], in assay [3], in assay [4], in assay [5] and in assay [6] was more than 30 µM in each case.
In the case of `CC(C)(C)OC(=O)n1cc(-c2cccc(NC(=O)c3ccc[nH]3)c2)nc1N`, the IC50 in assay [1] was more than 30 µM; in assay [2], more than 30 µM; in assay [3], more than 30 µM; in assay [4], more than 30 µM; in assay [5], 25 µM; in assay [6], 25 µM.
On to `Nc1nc(-c2cccc(NC(=O)c3ccc[nH]3)c2)cn1C(=O)c1ccc[nH]1`, for which the IC50 in assay [1] is more than 30 µM; in assay [2] it was more than 30 µM; in assay [3] it was 19 µM; in assay [4] it was more than 30 µM; in assay [5], more than 30 µM; in assay [6] it was 25 µM.
Regarding `CC(C)(C)OC(=O)n1cc(-c2cccc(NC(=O)c3c[nH]c4ccccc34)c2)nc1N`, the IC50 was more than 30 µM in assay [1]; more than 30 µM in assay [2]; more than 30 µM in assay [3]; more than 30 µM in assay [4]; 26 µM in assay [5]; 27 µM in assay [6].
For the compound `CC(C)(C)OC(=O)n1cc(-c2cccc(NC(=O)[C@H]3CCCN3)c2)nc1N`, the IC50 in assay [1] is more than 30 µM; in assay [2] it was more than 30 µM; in assay [3] it was 29 µM; in assay [4], more than 30 µM; in assay [5], more than 30 µM; in assay [6] it was more than 30 µM.
`CC(C)(C)OC(=O)n1cc(-c2ccc(NC(=O)c3ccco3)cc2)nc1N`: the IC50 in assay [1] is more than 30 µM; in assay [2] it was more than 30 µM; in assay [3], 22 µM; in assay [4] it was more than 30 µM; in assay [5], more than 30 µM; in assay [6] it was 27 µM.
In the case of `Nc1nc(-c2cccc(NC(=O)c3cc4ccccc4[nH]3)c2)c[nH]1`, the IC50 in assay [1], in assay [2], in assay [3], in assay [4], in assay [5] and in assay [6] was more than 30 µM each time.
On to `CNc1nc(-c2cccc(NC(=O)c3cc4ccccc4[nH]3)c2)c[nH]1`, for which the IC50 in assay [1], in assay [2], in assay [3], in assay [4], in assay [5] and in assay [6] was more than 30 µM each time.
For `Nc1nc(-c2cccc(NC(=O)c3c[nH]c4ccccc34)c2)c[nH]1`, the IC50 was more than 30 µM in assay [1]; more than 30 µM in assay [2]; 26 µM in assay [3]; more than 30 µM in assay [4]; 14 µM in assay [5]; 12 µM in assay [6].
Regarding `CCN(CC)CC(=O)Nc1c(C)cccc1C` [LIDOCAINE], the IC50 in assay [5] was determined as 2 µM; in assay [6] it was 10.5 µM.
For `CC(C)(C)OC(=O)n1cc(-c2ccc(NC(=O)[C@@H]3CCCN3)cc2)nc1N`, the IC50 in assay [1] was more than 30 µM; in assay [2], more than 30 µM; in assay [3], 19 µM; in assay [4], more than 30 µM; in assay [5], more than 30 µM; in assay [6], 25 µM.
Take `CC(C)(C)OC(=O)n1cc(-c2cccc(NC(=O)c3cc[nH]c3)c2)nc1N`: the IC50 in assay [1] is more than 30 µM; in assay [2], more than 30 µM; in assay [3], more than 30 µM; in assay [4], more than 30 µM; in assay [5], more than 30 µM; in assay [6], 23 µM.
Turning to `Nc1nc(-c2cccc(NC(=O)c3cc[nH]c3)c2)c[nH]1`, the IC50 in assay [1] was more than 30 µM; in assay [2], more than 30 µM; in assay [3], more than 30 µM; in assay [4] it was more than 30 µM; in assay [5], 15 µM; in assay [6], 12 µM.
For the compound `Nc1nc(-c2ccc(NC(=O)c3cc4ccccc4[nH]3)cc2)c[nH]1`, the IC50 in assay [1], in assay [2], in assay [3], in assay [4], in assay [5] and in assay [6] was more than 30 µM throughout.
Consider `CC(C)(C)OC(=O)n1cc(-c2cccc(NC(=O)c3cc4ccccc4[nH]3)c2)nc1N`, for which the IC50 is more than 30 µM in assay [1]; more than 30 µM in assay [2]; more than 30 µM in assay [3]; more than 30 µM in assay [4]; more than 30 µM in assay [5]; 26 µM in assay [6].
Consider `CNc1nc(-c2cccc(NC(=O)c3cc4ccccc4[nH]3)c2)cn1C(=O)OC(C)(C)C`, for which the IC50 in assay [1], in assay [2], in assay [3], in assay [4], in assay [5] and in assay [6] was more than 30 µM each time.
In the case of `CC(C)(C)OC(=O)n1cc(-c2ccc(NC(=O)c3cc4ccccc4[nH]3)cc2)nc1N`, the IC50 is more than 30 µM in assay [1]; more than 30 µM in assay [2]; more than 30 µM in assay [3]; more than 30 µM in assay [4]; 28 µM in assay [5]; 22 µM in assay [6].
As for `Nc1nc(-c2ccc(NC(=O)[C@@H]3CCCN3)cc2)c[nH]1`, the IC50 in assay [1] was more than 30 µM; in assay [2] it was more than 30 µM; in assay [3] it was more than 30 µM; in assay [4], more than 30 µM; in assay [5] it was more than 30 µM; in assay [6], 13 µM.
